RGS4 act: RGS4 potentiation or activation. HEK293 M3R/inducible RGS4, carbachol calcium flux Fluo4; active compounds read low. B-score at 10 µM. actives 0.92% (n = 310,000). AID 463111;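 active = B-score of the integrated calcium signal more than 4 SD below the library mean, with starting fluorescence not abnormally high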;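 note: negative B-score means reduced calcium response which marks RGS4 activation or potentiation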
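Material: Inducible-RGS4 HEK293 cells carrying M3 receptor; also added: carbachol at ECmax as muscarinic agonist stimulus; incubation: compound preincubation 20 min at room temperature before agonist; signal: Fluo4-AM (2 µM) calcium-flux fluorescence, kinetic read; measure: integrated calcium ratio converted to B score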
MrgX1 agonist: human MrgX1 receptor agonism, primary screen | MrgX1-HEK293 cells, Fluo-4 calcium fluorescence, agonist mode; active compounds read high | B-score at 10 µM | actives 0.44% (n = 310,000);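 active = calcium response B-score plate-corrected fluorescence ratio at least 3 library SD, with starting fluorescence B-score inside 5 SD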
Target sequence (Q96LB2 whole entry, looked up): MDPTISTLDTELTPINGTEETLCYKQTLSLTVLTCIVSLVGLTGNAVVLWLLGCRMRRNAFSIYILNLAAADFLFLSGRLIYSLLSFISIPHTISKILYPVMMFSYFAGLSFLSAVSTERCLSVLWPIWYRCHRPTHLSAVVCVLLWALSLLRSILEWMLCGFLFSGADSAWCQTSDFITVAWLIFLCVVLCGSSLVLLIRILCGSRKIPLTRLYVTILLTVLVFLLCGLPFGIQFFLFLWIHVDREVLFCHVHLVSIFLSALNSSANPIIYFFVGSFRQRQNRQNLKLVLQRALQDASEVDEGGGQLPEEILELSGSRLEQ
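System: HEK293 cells stably expressing human MrgX1 receptor; Dosing: test compound in the initial addition of three; Schedule: overnight plating, then 30 min 37 °C plus 30 min room-temperature dye loading; Detection: kinetic calcium dye fluorescence, Fluo-4 NW; Controls: per-plate positive and negative controls for Z′ factor.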
MrgX1 antag: antagonists of human MrgX1 receptor. MRGX1-HEK293 calcium flux, Fluo-4, BAM8-22 antagonism; active compounds read low. B-score at 10 µM. Q96LB2. actives 1.3% (n = 310,000). AID 588676;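 active = calcium-response B-score plate-corrected more than 3 library SD below zero, starting fluorescence within 5 deviations, no agonist response on first addition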;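 note: peak minus trough fluorescence over baseline after final BAM8-22 challenge near maximal dose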
RGS4 inh: inhibitors of human RGS4; B-score at 10 µM; HEK293 M3R/RGS4 inducible, Fluo-4 calcium flux; active compounds read high; triggered by carbachol at its EC20; AID 463165; actives 0.45% (n = 310,000); P49798;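 active = B-score, a plate-corrected calcium signal, over three deviations above library mean, with baseline fluorescence within five deviations of library mean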;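 note: RGS4 expression induced by doxycycline in cells with stable M3 receptor; B-score is computed from the integrated fluorescence ratio over baseline after carbachol; higher B-score means a larger calcium signal and so more RGS4 inhibition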
Target sequence (P49798 whole entry, looked up): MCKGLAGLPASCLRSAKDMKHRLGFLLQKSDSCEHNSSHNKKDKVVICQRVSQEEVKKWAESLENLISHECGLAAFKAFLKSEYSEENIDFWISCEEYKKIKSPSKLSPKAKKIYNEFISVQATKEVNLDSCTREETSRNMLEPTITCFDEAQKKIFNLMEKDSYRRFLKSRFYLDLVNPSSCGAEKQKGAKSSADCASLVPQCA
MrgX1 allo act: human MrgX1 positive allosteric modulation, primary screen | Q96LB2 | MrgX1-HEK293, Fluo-4 calcium flux, FDSS; active compounds read high | B-score at 10 µM | actives 0.63% (n = 310,000) | AID 588675;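 active = plate-corrected calcium response at least 3 library SD above typical, normal starting fluorescence, not activating the receptor alone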;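 note: compound read alongside a low EC10 to EC30 dose of BAM8-22 agonist; peak minus trough fluorescence over baseline measured at the second addition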
RGS4 inh valid: RGS4 inhibitor validation; HEK293 M3R/RGS4, carbachol calcium Fluo-4 fluorescence; carbachol added at its EC20; 0 = buffer wells, 100 = carbachol control; shares compounds with RGS4 inh; actives 65% (n = 1,700); calcium response, % at 10 µM; AID 492999;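 active = duplicate-averaged calcium response above the buffer-only control mean plus 5 SD of those controls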;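 note: integrated fluorescence ratio F max minus min over baseline F0; higher response in RGS4-induced cells means RGS4 inhibition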
M3R Ca ctr: checks RGS4 inhibitor effects in non-induced HEK293 M3R cells; carbachol calcium Fluo-4; submaximal (EC20) carbachol stimulus; buffer wells 0%, carbachol control wells 100%; activity (percent), % at 10 µM; shares compounds with RGS4 inh; actives 20% (n = 1,900); call rule not given here;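 note: RGS4 induction absent so cells express M3R without RGS4; higher means more calcium signal and flags a non-specific hit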
RGS4 inh ctr2: second counter-screen for RGS4 inhibitors: non-induced cells without carbachol | shares compounds with RGS4 inh | HEK293 M3R/RGS4 non-induced, Fluo-4 calcium, no carbachol; normalised: buffer wells 0%, carbachol wells 100% | calcium response (agonist-mode artifact), % at 10 µM | actives 22% (n = 1,900) | AID 493001;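 active = duplicate-averaged calcium rise in uninduced cells above buffer wells' mean plus 5 SD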
Active calls of the source: *; i = inactive; . = not tested or not shown. In the library only some 3.5% were active in any assay of this set; here they are far more common.

SMILES | RGS4 act | MrgX1 agonist | MrgX1 antag | RGS4 inh | MrgX1 allo act | RGS4 inh valid | M3R Ca ctr | RGS4 inh ctr2
CCCn1c(/N=C/c2ccccc2O)nc2ccccc21 | i | i | i | i | i | . | . | .
CC(=O)N1N=C(c2c(-c3ccccc3)c3cc(Br)ccc3[nH]c2=O)CC1c1ccco1 (centres undefined) | i | i | i | 7.49* | i | 20.5%* | i | i
COC(=O)CSc1[nH]c2ccccc2c1[N+](=O)[O-] | i | i | i | 15.7* | i | 44.5%* | i | i
Cc1ccccc1N1CCN(C2CCCN(C(=O)CCC(F)(F)F)C2)CC1 (centres undefined) | i | i | i | i | i | . | . | .
CCn1c(/N=C/c2c[nH]c3ccccc23)nc2ccccc21 | i | i | i | i | i | . | i | i
CCOC(=O)C[C@H]1c2cc(F)ccc2S(=O)(=O)N1c1cccc(OC)c1 | i | i | i | i | i | . | . | .
CCCn1c(N2CCN(C(=O)Nc3ccccc3)CC2)nc2ccccc21 | i | i | i | i | i | . | . | .
COc1ccc(-c2nc(N3CCCC3)[nH]c(=O)c2C#N)cc1 | i | i | i | i | i | . | . | .
COc1cccc(NC(=O)c2sc3nc(N4CCOCC4)c4c(c3c2N)CCCC4)c1 | i | i | i | i | i | . | . | .
COC(=O)c1nn(C23CC4CC(CC(C4)C2)C3)c2c1C(=O)N(c1ccc(Br)cc1)C2=O | i | i | i | 5.87* | i | 7.5%* | i | i
COc1ccc(-c2nc3ccccc3c(=O)n2NC(=S)N(C)C)cc1 | i | i | i | i | i | . | . | .
COc1ccc(Cl)cc1/C=C1/C(=O)ON=C1C | i | i | i | i | i | . | . | .
Oc1ccccc1N1CCN(c2ccc3ccccc3n2)CC1 | i | i | i | i | i | . | . | .
CCCCc1nnc(NC(=O)c2oc3ccccc3c2C)s1 | i | i | i | i | i | . | . | .
Cc1ccc2[nH]c(=O)c(C(c3nnnn3C(C)(C)C)N(Cc3ccco3)CC3CCCO3)cc2c1 (centres undefined) | i | i | i | i | i | i | i | i
O=C1/C(=C/c2ccncc2)CCC/C1=C\c1ccncc1 | i | . | . | 23.6* | . | 107.0%* | i | i
COc1ccc(OC)c(C2C(C(=O)c3ccc(C)o3)=C(O)C(=O)N2c2cc(C)on2)c1 (centres undefined) | i | i | i | i | i | . | . | .
CCc1ccc2c(Cl)c(C(=O)N/N=C/c3c[nH]c4ccccc34)sc2c1 | i | i | i | 4.78* | i | 17.5%* | 39.5%* | 8.5%*
CCn1cc([N+](=O)[O-])c(C(=O)N2N=C(c3ccc4ccccc4c3)CC2c2cc(Br)ccc2O)n1 (centres undefined) | i | i | i | i | i | . | . | .
Cc1cccc(-n2c(C)cc(/C=C3\NC(=O)NC3=O)c2C)c1 | i | i | i | i | i | . | . | .
CCN(CC(=O)NC1CCS(=O)(=O)C1)S(=O)(=O)c1c(C)c(C)cc(C)c1C (centres undefined) | i | i | i | i | i | . | . | .
C=CCN1C(=O)c2ccc(C(=O)N3CCN(S(=O)(=O)c4cccc(Cl)c4)CC3)cc2C1=O | i | i | i | i | i | . | . | .
COC(=O)c1ccc(NC(=S)Nc2ccc3ccccc3c2)cc1 | i | i | i | 7.77* | i | i | i | i
CCN1C(=O)[C@@H]2[C@@H](c3ccc(SC4CCCCC4)cc3)N3CCC[C@@]3(C(=O)OC)[C@@H]2C1=O | i | i | i | i | i | . | . | .
Cc1ccc(CNC(=O)Nc2ccccc2)c(C)c1 | i | i | i | i | i | . | . | .
SMILES | RGS4 act | MrgX1 agonist | MrgX1 antag | RGS4 inh | MrgX1 allo act | RGS4 inh valid | M3R Ca ctr | RGS4 inh ctr2
Cn1ccnc1Sc1cc(NCCCO)c([N+](=O)[O-])c2nonc12 | i | i | i | 17.5* | i | 49.5%* | i | i
O=C(O)CCn1c(SCc2cccc3ccccc23)nc2ccccc21 | i | i | i | i | i | . | . | .
O=C(c1ccco1)N1CCN(c2ncnc3c(-c4ccccc4)nsc23)CC1 | i | i | i | i | i | . | i | i
CCOc1ccccc1N1CCN(C(=O)c2ccncc2)CC1 | i | i | i | i | i | . | . | .
Cc1ccccc1S(=O)(=O)N1CCN(C)CC1 | i | i | i | i | i | . | . | .
O=C(CN(Cc1ccccc1)S(=O)(=O)c1ccccc1)N/N=C/c1ccc2c(c1)OCO2 | i | i | i | i | i | . | i | i
COc1nc(Nc2cccc(F)c2)nc(OC)n1 | i | i | i | i | i | . | . | .
COCCNC(=S)N(CCCN(C)C)Cc1cc2cc3c(cc2[nH]c1=O)OCCO3 | i | i | i | i | i | i | i | i
O=C(O)CCCN1C(=O)/C(=C\c2ccc(-c3nc4ccccc4s3)o2)SC1=S | -7.86* | i | -7.98* | 20.6* | i | 13.5%* | i | 125.5%*
N#C/C(=C\c1cccc(Br)c1)C(=O)N1CCCCC1 | i | i | i | 6.46* | i | 25.0%* | i | i
COc1ccc(CCNC(=O)/C=C/c2ccc3ccccc3n2)cc1OC | i | i | i | 13.1* | i | 34.5%* | 31.5%* | i
Cc1cccc2cc(C(c3nnnn3C(C)(C)C)N(Cc3ccco3)CC3CCCO3)c(=O)[nH]c12 (centres undefined) | i | i | i | i | i | i | i | i
Nc1nc(Nc2ccccc2F)sc1C(=O)c1ccccc1 | i | i | i | 6.52* | i | 28.0%* | i | i
Cc1cccc(N(Cc2cc3ccc(C)cc3[nH]c2=O)C(=O)c2ccco2)c1 | i | i | i | i | i | . | i | i
CCCCn1c(/N=C/c2c[nH]c3ccccc23)nc2ccccc21 | i | i | i | i | i | . | i | i
COc1ccc(N2C(=O)CC(N3CCN(S(=O)(=O)c4c(F)cccc4F)CC3)C2=O)cc1OC (centres undefined) | i | i | i | 6.84* | i | 9.0%* | i | i
